Legend:
[1] = tested on: YFP-expressing HEK293 cells; test: Fura-2 calcium imaging, YFP-expressing HEK293 cells; type: cell-based; conditions: mean ±SEM (n≥3)
Summary of the method: (§1)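 HEK293 cells were transiently transfected (Genejammer) with the human channel construct or YFP control and measured 24 h later. Cells on glass coverslips were loaded with 4 µM fura-2-AM in bath solution (mM: 138 NaCl, 6 KCl, 2 MgCl2, 2 CaCl2, 10 HEPES, 5.5 D-glucose; pH 7.4). Compounds were applied at 10 µM and the F340/F380 ratio recorded. Values are mean ± SEM, n≥3.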

TRPML3 [2] = target: T1, TRPML3 (Homo sapiens, UniProt Q8TDD5); test: Whole-cell patch-clamp, HEK293 cells transiently transfected with TRPML3; type: cell-based; conditions: for nA/pF (-80 mV) (TRPML3): current density at −80 mV, 10 µM in standard bath solution, mean ±SEM (n≥3); for average current density relative to constitutively active TRPML3 A419P: whole-cell, −80 mV
T1 sequence (Q8TDD5 1-553): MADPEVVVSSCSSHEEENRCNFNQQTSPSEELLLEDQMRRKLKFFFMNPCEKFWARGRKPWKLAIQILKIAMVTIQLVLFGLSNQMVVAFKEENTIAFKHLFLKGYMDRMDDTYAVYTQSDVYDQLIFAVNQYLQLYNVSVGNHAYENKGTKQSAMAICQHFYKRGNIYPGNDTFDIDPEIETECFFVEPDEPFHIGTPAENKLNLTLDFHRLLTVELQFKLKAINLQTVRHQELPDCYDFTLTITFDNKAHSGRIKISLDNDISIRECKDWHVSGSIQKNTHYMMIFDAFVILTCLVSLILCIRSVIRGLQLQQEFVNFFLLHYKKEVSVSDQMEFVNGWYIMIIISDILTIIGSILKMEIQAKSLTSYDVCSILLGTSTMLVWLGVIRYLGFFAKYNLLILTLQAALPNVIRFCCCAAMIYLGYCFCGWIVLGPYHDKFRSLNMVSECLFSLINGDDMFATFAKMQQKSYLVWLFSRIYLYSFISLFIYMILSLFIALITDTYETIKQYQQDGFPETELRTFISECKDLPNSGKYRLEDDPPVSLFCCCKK
Summary of the method: (§2)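 Whole-cell patch clamp was done on HEK293 cells 24 h after transient transfection with human TRPML3 or YFP; constitutively active TRPML3(A419P) cells served as positive control. Bath solution (mM): 138 NaCl, 5.4 KCl, 2 MgCl2, 2 CaCl2, 10 HEPES, 10 d-glucose; pH 7.4. Pipette solution (mM): 140 CsCl, 10 HEPES, 3 ATP-Na, 1 BAPTA, 2 MgCl2; pH 7.2. Compounds at 10 µM were perfused. Capacitance-normalized current at −80 mV is reported as mean ± SEM, n≥3.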

TRPML3 [3] = target: T1, TRPML3; test: Fura-2 calcium imaging, HEK293 cells transiently expressing TRPML3; type: cell-based; conditions: for ⊗F340/F380 (TRPML3): 10 µM compound, mean ±SEM (n≥3); for kinetics of intracellular calcium increase: TRPML3-transfected HEK293 cells
Summary of the method: as §1

cochlear hair cells = test: Recording from acutely isolated cochlear hair cells; type: cell-based, rat; conditions: up-to 100 µM; in SBS, SN-2 also in ELS
[4] = target: T2, TRPML3 coexpressed with TRPML1 (Homo sapiens, UniProt Q8TDD5); test: Calcium imaging, HEK293 cells coexpressing TRPML3 with TRPML1; type: cell-based; conditions: 10 µM
T2 sequence (Q8TDD5 1-553): T1 sequence (Q8TDD5 1-553)
Summary of the method: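 Human TRPML3 and TRPML1 were transiently coexpressed in HEK293 cells (Genejammer) and imaged 24 h post-transfection. Cells on glass coverslips were loaded with 4 μM fura-2-AM in bath solution (mM: 138 NaCl, 6 KCl, 2 MgCl₂, 2 CaCl₂, 10 HEPES, 5.5 D-glucose, pH 7.4) and read on a monochromator imaging system. Test compound was 10 μM. Mean ± SEM, n≥3 independent experiments, 20–30 cells each.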

TRPML2 = target: T3, TRPML2 (Homo sapiens, UniProt Q8IZK6); test: Fura-2 calcium imaging, HEK293 cells expressing TRPML2; type: cell-based; conditions: 10 µM
T3 sequence (Q8IZK6 1-566): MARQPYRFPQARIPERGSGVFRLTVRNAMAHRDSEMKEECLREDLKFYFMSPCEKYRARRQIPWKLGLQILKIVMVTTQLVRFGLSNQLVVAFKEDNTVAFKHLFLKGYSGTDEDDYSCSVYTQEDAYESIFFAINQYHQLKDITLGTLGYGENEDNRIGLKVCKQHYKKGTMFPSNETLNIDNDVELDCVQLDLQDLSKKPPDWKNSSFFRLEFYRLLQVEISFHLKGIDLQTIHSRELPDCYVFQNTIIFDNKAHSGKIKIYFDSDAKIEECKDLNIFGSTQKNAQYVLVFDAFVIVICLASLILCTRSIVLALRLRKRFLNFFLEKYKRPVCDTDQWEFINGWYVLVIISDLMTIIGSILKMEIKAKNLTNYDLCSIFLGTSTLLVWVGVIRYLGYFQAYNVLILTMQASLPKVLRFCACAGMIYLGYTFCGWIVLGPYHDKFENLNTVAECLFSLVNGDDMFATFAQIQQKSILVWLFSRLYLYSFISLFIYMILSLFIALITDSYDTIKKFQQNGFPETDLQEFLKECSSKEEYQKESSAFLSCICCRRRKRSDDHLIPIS
Summary of the method: as §1

danio rerio TRPN1 = danio rerio TRPN1 (Danio rerio, UniProt Q7T1G6); type: cell-based; conditions: for Emax: HEK293, read-out: Max % Activation (Control); for activity against TRPN1: compounds tested from powders
Sequence of danio rerio TRPN1 (Q7T1G6 1-1614): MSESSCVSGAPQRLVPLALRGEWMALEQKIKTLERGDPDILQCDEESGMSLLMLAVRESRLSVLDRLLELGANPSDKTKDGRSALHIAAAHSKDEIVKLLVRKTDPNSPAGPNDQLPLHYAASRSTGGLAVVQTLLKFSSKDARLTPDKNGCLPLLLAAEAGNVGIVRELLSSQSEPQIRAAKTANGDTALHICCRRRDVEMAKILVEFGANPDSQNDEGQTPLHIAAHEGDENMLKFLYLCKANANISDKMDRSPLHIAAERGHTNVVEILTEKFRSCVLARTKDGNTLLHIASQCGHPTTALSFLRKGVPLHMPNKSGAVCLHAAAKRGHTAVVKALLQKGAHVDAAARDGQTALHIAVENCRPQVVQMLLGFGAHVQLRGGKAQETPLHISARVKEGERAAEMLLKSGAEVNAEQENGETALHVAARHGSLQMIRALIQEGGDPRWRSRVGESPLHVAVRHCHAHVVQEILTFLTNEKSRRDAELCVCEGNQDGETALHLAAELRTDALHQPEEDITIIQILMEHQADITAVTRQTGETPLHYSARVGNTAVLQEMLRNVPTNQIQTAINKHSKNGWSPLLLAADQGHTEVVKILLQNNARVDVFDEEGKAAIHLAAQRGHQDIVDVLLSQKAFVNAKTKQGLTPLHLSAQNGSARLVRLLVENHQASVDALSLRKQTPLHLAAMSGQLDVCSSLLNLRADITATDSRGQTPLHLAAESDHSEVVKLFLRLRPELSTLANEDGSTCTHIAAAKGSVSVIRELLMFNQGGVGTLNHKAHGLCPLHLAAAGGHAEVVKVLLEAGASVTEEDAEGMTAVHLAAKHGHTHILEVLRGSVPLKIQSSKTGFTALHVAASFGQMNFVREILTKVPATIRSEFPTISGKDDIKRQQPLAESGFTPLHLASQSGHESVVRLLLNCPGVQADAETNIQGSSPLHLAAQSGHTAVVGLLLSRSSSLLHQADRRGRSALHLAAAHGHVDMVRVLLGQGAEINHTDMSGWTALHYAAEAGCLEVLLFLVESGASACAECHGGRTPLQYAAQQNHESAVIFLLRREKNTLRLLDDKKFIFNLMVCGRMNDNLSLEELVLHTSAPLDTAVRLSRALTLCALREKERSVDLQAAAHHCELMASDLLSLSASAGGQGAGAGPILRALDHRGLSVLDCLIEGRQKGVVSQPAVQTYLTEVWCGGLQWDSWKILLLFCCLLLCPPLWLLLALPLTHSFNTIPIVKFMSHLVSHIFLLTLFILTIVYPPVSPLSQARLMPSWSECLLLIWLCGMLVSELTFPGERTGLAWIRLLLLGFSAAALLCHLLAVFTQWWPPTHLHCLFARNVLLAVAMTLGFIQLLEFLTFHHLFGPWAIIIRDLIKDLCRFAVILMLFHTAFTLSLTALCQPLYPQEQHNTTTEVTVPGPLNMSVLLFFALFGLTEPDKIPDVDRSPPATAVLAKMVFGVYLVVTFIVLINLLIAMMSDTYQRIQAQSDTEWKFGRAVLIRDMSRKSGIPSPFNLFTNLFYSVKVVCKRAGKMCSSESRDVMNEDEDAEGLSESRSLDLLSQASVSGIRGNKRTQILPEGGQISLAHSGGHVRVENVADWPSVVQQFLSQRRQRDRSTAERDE
Summary of the method: (§3)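 HEK293 lines stably expressed YFP-fused human TRPML3 or zebrafish TRPN1 (G418 0.8 mg/ml, twice subcloned) and were plated at 1,500 cells/well for 23 h at 37 °C. After Fluo-8 loading (1 h 37 °C, 30 min RT), a 5 s basal read and 120 s post-addition read were taken. Max/basal ratios were normalized to DMSO and carbachol (87 µM).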

TRPML3 [5] = target: T1, TRPML3; type: cell-based; conditions: HEK293, read-out: Max % Activation (TRPML3)
Summary of the method: as §3

[6] = target: T4, TRPML3 coexpressed with dynamin (Homo sapiens, UniProt Q8TDD5); test: Calcium imaging, HEK293 cells coexpressing wild type dynamin with TRPML3; type: cell-based; conditions: compared to control experiments
T4 sequence (Q8TDD5 1-553): T1 sequence (Q8TDD5 1-553)
Summary of the method: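 HEK293 cells were transiently cotransfected (Genejammer) with wild-type dynamin and TRPML3 and imaged 24 h later. Cells on glass coverslips were loaded with 4 µM fura-2-AM in bath solution (mM: 138 NaCl, 6 KCl, 2 MgCl2, 2 CaCl2, 10 HEPES, 5.5 D-glucose; pH 7.4). Responses to activators were compared with control transfections.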

TRPML3 [7] = type: cell-based; conditions: 10 µM compound; ELS 2 mM Na+, 150 mM K+
Summary of the method: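 Whole-cell recordings used HEK293 cells expressing TRPML3 with 100% series-resistance compensation. Pipette solution (mM): 140 CsCl, 10 HEPES, 3 ATP-Na, 1 BAPTA, 2 MgCl2; pH 7.2. Compound at 10 µM was perfused in endolymph-like solution (mM: 2 NaCl, 150 KCl, 0.25 CaCl2, 10 HEPES, 10 glucose; pH 7.4) or in standard bath. Inward current at −80 mV was normalized to capacitance.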

[8] = tested on: YFP-expressing HEK293 cells; test: Whole-cell patch-clamp, YFP-expressing HEK293 cells; type: cell-based; conditions: current density at −80 mV, mean ±SEM (n≥3)
Summary of the method: as §2

| nA/pF (-80 mV) (TRPML3) (TRPML3 [2]) [nA/pF] | average current density relative to constitutively active TRPML3 A419P (TRPML3 [2]) | ⊗F340/F380 (TRPML3) (TRPML3 [3]) | response in HEK293 cells expressing TRPML2 (TRPML2) | EC50 (danio rerio TRPN1) [µM] | Emax (danio rerio TRPN1) [%] | activity against TRPN1 (danio rerio TRPN1) | Emax (TRPML3 [5]) [%] | response when wild type dynamin coexpressed with TRPML3 in HEK293 cells [6] | Structure (SMILES) | ⊗F340/F380 (Control) [1] | kinetics of intracellular calcium increase (TRPML3 [3]) | TRPML3 channel activity in cochlear hair cells (cochlear hair cells) | calcium imaging response when TRPML1 was coexpressed with TRPML3 [4] | increase in current densities, compound + ELS vs ELS alone or compound in SBS (TRPML3 [7]) [fold] | nA/pF (-80 mV) (Control) [8] [nA/pF] |
| --- | --- | --- | --- | --- | --- | --- | --- | --- | --- | --- | --- | --- | --- | --- | --- |
| −0.55 ±0.08 | Stronger responses | 1.38 ±0.10 | elicited responses | 14.2 ± 2.03 | 61 ± 2 | significant activity against TRPN1 | 200 ± 7 |  | O=S(=O)(NC1CCCCC1N1CCOCC1)c1ccc(Cl)cc1 (centres unmarked) [SF-21, 4-chloro-N-(2-morpholin-4-ylcyclohexyl)benzenesulfonamide] | 0.033 ±0.008 | much more rapid increase than the other compounds | Neither compound at concentrations of up-to 100 µM, with or without endolymph-like extracellular solution, elicited TRPML3 channel activity | strong reduction of the calcium imaging responses |  |  |
| −0.02 ±0.01 |  | 0.51 ±0.05 |  | > 29.9 | 2 |  | 86 ± 7 | reduction in response | Cc1ccc(S(=O)(=O)Nc2ccccc2-c2ccccc2)cc1 [SF-24, 4-methyl-N-(2-phenylphenyl)benzenesulfonamide] | 0.016 ±0.023 |  |  |  | ≤ 10 |  |
| −0.41 ±0.10 | Stronger responses | 0.78 ±0.03 |  | > 29.9 | 47 ± 3 | significant activity against TRPN1 | 175 ± 18 |  | CC1=CC(C)(C)N(C(=O)CN2C(=O)c3ccccc3C2=O)c2ccccc21 [SF-51, 2-[2-oxo-2-(2,2,4-trimethylquinolin-1-yl)ethyl]isoindole-1,3-dione] |  | slowest kinetics |  |  |  | −0.016 ±0.008 |
| −0.08 ±0.02 |  | 0.75 ±0.06 |  | > 29.9 | 2 ± 1 |  | 85 ± 8 |  | CCCC(=O)Oc1c(S(=O)(=O)c2ccc(C)cc2)c(C)nn1C(C)(C)C [SF-71, [2-tert-butyl-5-methyl-4-(4-methylphenyl)sulfonylpyrazol-3-yl] butanoate] |  |  |  |  |  | −0.012 ±0.006 |

From article PMC2834294 (Chemistry & biology, 2010)
